Measurements from ChEMBL document CHEMBL3734675, “Synthesis, antimycobacterial and antibacterial activity of fluoroquinolone derivatives containing an 3-alkoxyimino-4-(cyclopropylanimo)methylpyrrolidine moiety” (2015).
Values after ≈ are worked out from the molar mass of the structure shown.

Experiments:
Assay type in all cases: functional
[1] = system: Streptococcus pneumoniae; experiment: Antibacterial activity against methicillin-resistant Streptococcus pneumoniae ATCC 19615 after 18 to 24 hrs by two-fold serial dilution method
Method in brief: (§1)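 Agar media, standard twofold serial dilution. MIC is the lowest concentration giving complete inhibition of bacterial growth after incubation at 35 °C for 18–24 h. Ciprofloxacin and levofloxacin were run as comparators.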

[2] = system: Klebsiella pneumoniae; experiment: Antibacterial activity against Klebsiella pneumoniae 14-3 after 18 to 24 hrs by two-fold serial dilution method
Method in brief: (§2)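 Twofold serial dilution in agar media against Gram-positive and Gram-negative strains. Plates incubated at 35 °C for 18–24 h. MIC read as the lowest compound concentration giving complete inhibition of bacterial growth.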

[3] = system: Enterococcus faecium; experiment: Antibacterial activity against Enterococcus faecium 14-5 after 18 to 24 hrs by two-fold serial dilution method; method in brief: as §2
[4] = system: Escherichia coli; experiment: Antibacterial activity against extended-spectrum beta-lactamase producing Escherichia coli 14-1 after 18 to 24 hrs by two-fold serial dilution method; method in brief: as §2
[5] = system: Escherichia coli; experiment: Antibacterial activity against extended-spectrum beta-lactamase producing Escherichia coli 14-2 after 18 to 24 hrs by two-fold serial dilution method; method in brief: as §2
[6] = system: Escherichia coli; experiment: Antibacterial activity against Escherichia coli 14-2 after 18 to 24 hrs by two-fold serial dilution method; method in brief: as §2
[7] = system: Klebsiella pneumoniae; experiment: Antibacterial activity against Klebsiella pneumoniae 14-1 after 18 to 24 hrs by two-fold serial dilution method; method in brief: as §2
[8] = system: Escherichia coli; experiment: Antibacterial activity against Escherichia coli 14-1 after 18 to 24 hrs by two-fold serial dilution method; method in brief: as §2
[9] = system: Staphylococcus epidermidis; experiment: Antibacterial activity against methicillin-sensitive Staphylococcus epidermidis 14-2 after 18 to 24 hrs by two-fold serial dilution method; method in brief: as §2
[10] = system: Pseudomonas aeruginosa; experiment: Antibacterial activity against Pseudomonas aeruginosa ATCC 27853 after 18 to 24 hrs by two-fold serial dilution method; method in brief: as §2
[11] = system: Enterococcus faecalis; experiment: Antibacterial activity against Enterococcus faecalis 14-1 after 18 to 24 hrs by two-fold serial dilution method; method in brief: as §2
[12] = system: Klebsiella pneumoniae; experiment: Antibacterial activity against extended-spectrum beta-lactamase producing Klebsiella pneumoniae 14-17 after 18 to 24 hrs by two-fold serial dilution method; method in brief: as §2
[13] = system: Klebsiella pneumoniae; experiment: Antibacterial activity against Klebsiella pneumoniae 14-2 after 18 to 24 hrs by two-fold serial dilution method; method in brief: as §2
[14] = system: Klebsiella pneumoniae; experiment: Antibacterial activity against extended-spectrum beta-lactamase producing Klebsiella pneumoniae 14-19 after 18 to 24 hrs by two-fold serial dilution method; method in brief: as §2
[15] = system: Staphylococcus aureus; experiment: Antibacterial activity against methicillin-resistant Staphylococcus aureus 14-5 after 18 to 24 hrs by two-fold serial dilution method; method in brief: as §1
[16] = system: Pseudomonas aeruginosa; experiment: Antibacterial activity against Pseudomonas aeruginosa 14-9 after 18 to 24 hrs by two-fold serial dilution method; method in brief: as §2
[17] = system: Staphylococcus aureus; experiment: Antibacterial activity against methicillin-resistant Staphylococcus aureus 14-4 after 18 to 24 hrs by two-fold serial dilution method; method in brief: as §1
[18] = system: Staphylococcus aureus; experiment: Antibacterial activity against methicillin-sensitive Staphylococcus aureus 14-3 after 18 to 24 hrs by two-fold serial dilution method; method in brief: as §2
[19] = system: Klebsiella pneumoniae; experiment: Antibacterial activity against Klebsiella pneumoniae 14-4 after 18 to 24 hrs by two-fold serial dilution method; method in brief: as §2
[20] = system: Staphylococcus epidermidis; experiment: Antibacterial activity against methicillin-resistant Staphylococcus epidermidis 14-39 after 18 to 24 hrs by two-fold serial dilution method; method in brief: as §1
[21] = system: Pseudomonas aeruginosa; experiment: Antibacterial activity against Pseudomonas aeruginosa 14-15 after 18 to 24 hrs by two-fold serial dilution method; method in brief: as §2
[22] = system: Klebsiella pneumoniae; experiment: Antibacterial activity against extended-spectrum beta-lactamase producing Klebsiella pneumoniae 14-18 after 18 to 24 hrs by two-fold serial dilution method; method in brief: as §2
[23] = system: Pseudomonas aeruginosa; experiment: Antibacterial activity against Pseudomonas aeruginosa 14-16 after 18 to 24 hrs by two-fold serial dilution method; method in brief: as §2
[24] = system: Enterococcus faecium; experiment: Antibacterial activity against Enterococcus faecium 14-6 after 18 to 24 hrs by two-fold serial dilution method; method in brief: as §2
[25] = system: Staphylococcus aureus; experiment: Antibacterial activity against methicillin-sensitive Staphylococcus aureus 14-4 after 18 to 24 hrs by two-fold serial dilution method; method in brief: as §2
[26] = system: Staphylococcus aureus; experiment: Antibacterial activity against Staphylococcus aureus CMCC 26003 after 18 to 24 hrs by two-fold serial dilution method; method in brief: as §2
[27] = system: Enterococcus faecium; experiment: Antibacterial activity against Enterococcus faecium 14-2 after 18 to 24 hrs by two-fold serial dilution method; method in brief: as §2
[28] = system: Pseudomonas aeruginosa; experiment: Antibacterial activity against Pseudomonas aeruginosa 14-14 after 18 to 24 hrs by two-fold serial dilution method; method in brief: as §2
[29] = system: Staphylococcus epidermidis; experiment: Antibacterial activity against methicillin-resistant Staphylococcus epidermidis 14-22 after 18 to 24 hrs by two-fold serial dilution method; method in brief: as §1
[30] = system: Staphylococcus epidermidis; experiment: Antibacterial activity against methicillin-resistant Staphylococcus epidermidis 14-37 after 18 to 24 hrs by two-fold serial dilution method; method in brief: as §1
[31] = system: Escherichia coli; experiment: Antibacterial activity against Escherichia coli ATCC 25922 after 18 to 24 hrs by two-fold serial dilution method; method in brief: as §2
[32] = system: Staphylococcus aureus; experiment: Antibacterial activity against methicillin-sensitive Staphylococcus aureus 14-1 after 18 to 24 hrs by two-fold serial dilution method; method in brief: as §2
[33] = system: Staphylococcus epidermidis; experiment: Antibacterial activity against methicillin-resistant Staphylococcus epidermidis 14-21 after 18 to 24 hrs by two-fold serial dilution method; method in brief: as §1
[34] = system: Enterococcus faecalis; experiment: Antibacterial activity against Enterococcus faecalis 14-2 after 18 to 24 hrs by two-fold serial dilution method; method in brief: as §2

| Structure (SMILES) | MIC [1] [µg/mL] | MIC [2] [µg/mL] | MIC [3] [µg/mL] | MIC [4] [µg/mL] | MIC [5] [µg/mL] | MIC [6] [µg/mL] | MIC [7] [µg/mL] | MIC [8] [µg/mL] | MIC [9] [µg/mL] | MIC [10] [µg/mL] | MIC [11] [µg/mL] | MIC [12] [µg/mL] | MIC [13] [µg/mL] | MIC [14] [µg/mL] | MIC [15] [µg/mL] | MIC [16] [µg/mL] | MIC [17] [µg/mL] | MIC [18] [µg/mL] | MIC [19] [µg/mL] | MIC [20] [µg/mL] | further results |
| --- | --- | --- | --- | --- | --- | --- | --- | --- | --- | --- | --- | --- | --- | --- | --- | --- | --- | --- | --- | --- | --- |
| CO/N=C1/CN(c2nc3c(cc2F)c(=O)c(C(=O)O)cn3C2CC2)CC1(C)CNC1CC1 (stereo unspecified) | 0.25 (≈ 0.564 µM) | > 128 | 4 (≈ 9.02 µM) | 32 (≈ 72.2 µM) | > 128 | > 128 | 64 (≈ 144 µM) | > 128 | 16 (≈ 36.1 µM) | 32 (≈ 72.2 µM) | 16 (≈ 36.1 µM) | 64 (≈ 144 µM) | 128 (≈ 289 µM) | 64 (≈ 144 µM) | 4 (≈ 9.02 µM) | 16 (≈ 36.1 µM) | 4 (≈ 9.02 µM) | 0.25 (≈ 0.564 µM) | > 128 | 2 (≈ 4.51 µM) | MIC [21]: 64 µg/mL (≈ 144 µM); MIC [22]: 64 µg/mL (≈ 144 µM); MIC [23]: 64 µg/mL (≈ 144 µM); MIC [24]: 2 µg/mL (≈ 4.51 µM); MIC [25]: 0.5 µg/mL (≈ 1.13 µM); MIC [26]: < 0.008 µg/mL; MIC [27]: 4 µg/mL (≈ 9.02 µM); MIC [28]: 64 µg/mL (≈ 144 µM); MIC [29]: 2 µg/mL (≈ 4.51 µM); MIC [30]: 4 µg/mL (≈ 9.02 µM); MIC [31]: 0.5 µg/mL (≈ 1.13 µM); MIC [32]: 0.5 µg/mL (≈ 1.13 µM); MIC [33]: 4 µg/mL (≈ 9.02 µM); MIC [34]: 0.5 µg/mL (≈ 1.13 µM) |
| CO/N=C1/CN(c2c(F)cc3c(=O)c(C(=O)O)cn4c3c2OC[C@@H]4C)CC1CNC1CC1 (stereo partly specified) | 8 (≈ 18 µM) | > 64 | 64 (≈ 144 µM) | > 64 | > 64 | > 64 | 32 (≈ 72 µM) | > 64 | > 64 | 64 (≈ 144 µM) | > 64 | 4 (≈ 9 µM) | 32 (≈ 72 µM) | 8 (≈ 18 µM) | 64 (≈ 144 µM) | 64 (≈ 144 µM) | > 64 | 16 (≈ 36 µM) | > 64 | > 64 | MIC [21]: > 64 µg/mL; MIC [22]: 4 µg/mL (≈ 9 µM); MIC [23]: 64 µg/mL (≈ 144 µM); MIC [24]: > 128 µg/mL; MIC [25]: 16 µg/mL (≈ 36 µM); MIC [26]: 4 µg/mL (≈ 9 µM); MIC [27]: > 64 µg/mL; MIC [28]: > 64 µg/mL; MIC [29]: > 64 µg/mL; MIC [30]: 64 µg/mL (≈ 144 µM); MIC [31]: 0.5 µg/mL (≈ 1.12 µM); MIC [32]: 64 µg/mL (≈ 144 µM); MIC [33]: > 64 µg/mL; MIC [34]: 16 µg/mL (≈ 36 µM) |
| CC1(CNC2CC2)CN(c2nc3c(cc2F)c(=O)c(C(=O)O)cn3[C@@H]2C[C@@H]2F)C/C1=N/OCc1ccccc1 (stereo partly specified) | 1 (≈ 1.86 µM) | 64 (≈ 119 µM) | 32 (≈ 59.5 µM) | 32 (≈ 59.5 µM) | > 64 | > 64 | 64 (≈ 119 µM) | > 64 | 64 (≈ 119 µM) | 64 (≈ 119 µM) | 64 (≈ 119 µM) | 64 (≈ 119 µM) | 64 (≈ 119 µM) | > 64 | 16 (≈ 29.8 µM) | 32 (≈ 59.5 µM) | 16 (≈ 29.8 µM) | 2 (≈ 3.72 µM) | > 64 | 32 (≈ 59.5 µM) | MIC [21]: 64 µg/mL (≈ 119 µM); MIC [22]: 64 µg/mL (≈ 119 µM); MIC [23]: 64 µg/mL (≈ 119 µM); MIC [24]: 32 µg/mL (≈ 59.5 µM); MIC [25]: 8 µg/mL (≈ 14.9 µM); MIC [26]: 0.125 µg/mL (≈ 0.233 µM); MIC [27]: 16 µg/mL (≈ 29.8 µM); MIC [28]: 64 µg/mL (≈ 119 µM); MIC [29]: 16 µg/mL (≈ 29.8 µM); MIC [30]: 16 µg/mL (≈ 29.8 µM); MIC [31]: 4 µg/mL (≈ 7.44 µM); MIC [32]: 8 µg/mL (≈ 14.9 µM); MIC [33]: 16 µg/mL (≈ 29.8 µM); MIC [34]: 2 µg/mL (≈ 3.72 µM) |
| CCO/N=C1/CN(c2nc3c(cc2F)c(=O)c(C(=O)O)cn3C2CC2)CC1CNC1CC1 (stereo unspecified) | 2 (≈ 4.51 µM) | 128 (≈ 289 µM) | 16 (≈ 36.1 µM) | 8 (≈ 18 µM) | 128 (≈ 289 µM) | 128 (≈ 289 µM) | 32 (≈ 72.2 µM) | 128 (≈ 289 µM) | 128 (≈ 289 µM) | 8 (≈ 18 µM) | 64 (≈ 144 µM) | 8 (≈ 18 µM) | 32 (≈ 72.2 µM) | 8 (≈ 18 µM) | 8 (≈ 18 µM) | 8 (≈ 18 µM) | 128 (≈ 289 µM) | 8 (≈ 18 µM) | 128 (≈ 289 µM) | 16 (≈ 36.1 µM) | MIC [21]: 32 µg/mL (≈ 72.2 µM); MIC [22]: 8 µg/mL (≈ 18 µM); MIC [23]: 16 µg/mL (≈ 36.1 µM); MIC [24]: 8 µg/mL (≈ 18 µM); MIC [25]: 8 µg/mL (≈ 18 µM); MIC [26]: < 0.008 µg/mL; MIC [27]: 32 µg/mL (≈ 72.2 µM); MIC [28]: 32 µg/mL (≈ 72.2 µM); MIC [29]: 16 µg/mL (≈ 36.1 µM); MIC [30]: 32 µg/mL (≈ 72.2 µM); MIC [31]: 2 µg/mL (≈ 4.51 µM); MIC [32]: 8 µg/mL (≈ 18 µM); MIC [33]: 16 µg/mL (≈ 36.1 µM); MIC [34]: 0.125 µg/mL (≈ 0.282 µM) |
